Here are results for one molecule from ChEMBL document CHEMBL1133105, “Antimalarial, antitrypanosomal, and antileishmanial activities and cytotoxicity of bis(9-amino-6-chloro-2-methoxyacridines): influence of the linker” (J Med Chem, 2000).

SMILES strings stand for the structures. pIC50: −log10 of the molar value.

The first assay deals with Leishmania infantum. Kind of assay: Percentage of activity against Leishmania infantum at 6.25 uM; Toxic upon mouse primary peritoneal macrophages. The format is functional, organism-based.
Conditions: not given
In short, it runs like this:
(§1)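 Starch-stimulated mouse peritoneal macrophages, 30 000/well, infected after 24 h with spleen-derived L. infantum amastigotes (10:1) together with 2-fold drug dilutions (12.5–1.56 µM). Incubated 7 days at 37 °C, 5% CO2. Wright-stained slides scored microscopically as % reduction of total parasite load or of infected macrophages. Uninfected treated cultures judged microscopically for macrophage toxicity.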
In the case of `COc1ccc2nc3cc(Cl)ccc3c(NCCCN(CCCNc3c4ccc(Cl)cc4nc4ccc(OC)cc34)C(=O)[C@@H](C)NC(=O)OC(C)(C)C)c2c1`, the Cytotoxicity entry was “Toxic”.

In a further assay the test system is Leishmania infantum. Nature of the assay: Percentage of activity against Leishmania infantum at 1.56 uM. The assay is classed as functional.
Conditions: not given
In short, it runs like this:
as §1
Turning to `COc1ccc2nc3cc(Cl)ccc3c(NCCCN(CCCNc3c4ccc(Cl)cc4nc4ccc(OC)cc34)C(=O)[C@@H](C)NC(=O)OC(C)(C)C)c2c1`, the “Antileishmanial activity (% reduction of parasite load)” value is reported as 95%.

The next assay deals with Leishmania infantum. Nature of the assay: Percentage of activity against Leishmania infantum at 12.5 uM Concentration; Toxic upon mouse primary peritoneal macrophages. The assay is classed as functional, organism-based.
Conditions: not given
In short, it runs like this:
as §1
Consider `COc1ccc2nc3cc(Cl)ccc3c(NCCCN(CCCNc3c4ccc(Cl)cc4nc4ccc(OC)cc34)C(=O)[C@@H](C)NC(=O)OC(C)(C)C)c2c1`, for which the Cytotoxicity result is “Toxic”.

For another assay, the system named is Leishmania infantum. Nature of the assay: Percentage of activity against Leishmania infantum at 3.13 uM. The assay is classed as functional.
Conditions: not given
In short, it runs like this:
as §1
Turning to `COc1ccc2nc3cc(Cl)ccc3c(NCCCN(CCCNc3c4ccc(Cl)cc4nc4ccc(OC)cc34)C(=O)[C@@H](C)NC(=O)OC(C)(C)C)c2c1`, the “Percent antileishmanial activity (reduction of parasite load)” value is 99%.

In another assay the test system is MRC5. Nature of the assay: Cytotoxicity on MRC-5 cells at 12.5 uM. The assay is classed as functional. The settings on record: Homo sapiens. In short, it runs like this:
(§2)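 MRC-5 human diploid embryonic lung cells seeded at 5 000/well, washed after 24 h, then given 2-fold drug dilutions (25, 12.5, 6.25, 3.13 µM) in RPMI + 5% FCS, final DMSO below 0.5%. Incubated 7 days at 37 °C, 5% CO2. MTT colorimetric read-out, scored as % reduction of absorbance at 540 nm versus untreated controls.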
The molecule `COc1ccc2nc3cc(Cl)ccc3c(NCCCN(CCCNc3c4ccc(Cl)cc4nc4ccc(OC)cc34)C(=O)[C@@H](C)NC(=O)OC(C)(C)C)c2c1` registered a cytotoxicity at 12.5 µM of 84%.

The next assay concerns MRC5. Kind of assay: Cytotoxicity on MRC-5 cells at 25 uM. The format is functional. The settings on record: Homo sapiens. In short, it runs like this:
as §2
Turning to `COc1ccc2nc3cc(Cl)ccc3c(NCCCN(CCCNc3c4ccc(Cl)cc4nc4ccc(OC)cc34)C(=O)[C@@H](C)NC(=O)OC(C)(C)C)c2c1`, the cytotoxicity at 25 µM was 100%.

In another assay the test system is MRC5. Kind of assay: Cytotoxicity on MRC-5 cells at 3.13 uM. The settings on record: Homo sapiens. The format is functional. In short, it runs like this:
as §2
In the case of `COc1ccc2nc3cc(Cl)ccc3c(NCCCN(CCCNc3c4ccc(Cl)cc4nc4ccc(OC)cc34)C(=O)[C@@H](C)NC(=O)OC(C)(C)C)c2c1`, the cytotoxicity at 3.13 µM turned out to be 81%.

The next assay concerns MRC5. Nature of the assay: Cytotoxicity on MRC-5 cells at 6.25 uM. The assay is classed as functional. The settings on record: Homo sapiens. In short, it runs like this:
as §2
`COc1ccc2nc3cc(Cl)ccc3c(NCCCN(CCCNc3c4ccc(Cl)cc4nc4ccc(OC)cc34)C(=O)[C@@H](C)NC(=O)OC(C)(C)C)c2c1` yielded a cytotoxicity at 6.25 µM of 84%.

A further assay has as its system Plasmodium falciparum. Nature of the assay: Parasite growth inhibition against Plasmodium falciparum W2. The assay is classed as functional, organism-based.
Conditions: not given
In short, it runs like this:
(§3)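 Asynchronous cultures of each strain on human erythrocytes (0.5% parasitemia, 1% final hematocrit) were exposed to serially diluted drug for 24 h at 37 °C. Then 0.5 µCi [3H]hypoxanthine per well was added for 24 h. Incorporation was compared with a drug-free control on the same plate. IC50 was taken from the concentration-response curve as the mean of several independent experiments. DMSO was at most 0.1%.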
Turning to `COc1ccc2nc3cc(Cl)ccc3c(NCCCN(CCCNc3c4ccc(Cl)cc4nc4ccc(OC)cc34)C(=O)[C@@H](C)NC(=O)OC(C)(C)C)c2c1`, the pIC50 was 7.74.

The next assay has as its system Plasmodium falciparum. Nature of the assay: Parasite growth inhibition against Plasmodium falciparum F32A. The format is functional, organism-based.
Conditions: not given
In short, it runs like this:
as §3
Take `COc1ccc2nc3cc(Cl)ccc3c(NCCCN(CCCNc3c4ccc(Cl)cc4nc4ccc(OC)cc34)C(=O)[C@@H](C)NC(=O)OC(C)(C)C)c2c1`: the pIC50 was 7.05.

A further assay deals with Plasmodium falciparum. Kind of assay: Parasite growth inhibition against Plasmodium falciparum FCM29. The assay is classed as functional, organism-based.
Conditions: not given
In short, it runs like this:
as §3
In turn, `COc1ccc2nc3cc(Cl)ccc3c(NCCCN(CCCNc3c4ccc(Cl)cc4nc4ccc(OC)cc34)C(=O)[C@@H](C)NC(=O)OC(C)(C)C)c2c1` gave a pIC50 of 7.96.

In the next assay the test system is Plasmodium falciparum. Nature of the assay: Parasite growth inhibition against Plasmodium falciparum FCR3. The format is functional, organism-based.
Conditions: not given
In short, it runs like this:
as §3
Turning to `COc1ccc2nc3cc(Cl)ccc3c(NCCCN(CCCNc3c4ccc(Cl)cc4nc4ccc(OC)cc34)C(=O)[C@@H](C)NC(=O)OC(C)(C)C)c2c1`, the negative logarithm of the IC50 (pIC50) is 7.49.

In the next assay the test system is Plasmodium falciparum. Nature of the assay: In vitro sensitivity for Plasmodium falciparum FcB1R. The format is functional, organism-based.
Conditions: not given
In short, it runs like this: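 Asynchronous P. falciparum cultures in human erythrocytes (0.5% parasitemia, 1% haematocrit) exposed to serially diluted drug for 24 h at 37 °C. [3H]hypoxanthine (0.5 µCi/well) then added for a further 24 h. Uptake compared with drug-free controls on the same plate. IC50 taken from the concentration–response curve, averaged over independent experiments. DMSO ≤0.1%.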
Regarding `COc1ccc2nc3cc(Cl)ccc3c(NCCCN(CCCNc3c4ccc(Cl)cc4nc4ccc(OC)cc34)C(=O)[C@@H](C)NC(=O)OC(C)(C)C)c2c1`, the pIC50 was 7.48.

Another assay has as its system Plasmodium falciparum. Kind of assay: Parasite growth inhibition against Plasmodium falciparum GP1. The assay is classed as functional, organism-based.
Conditions: not given
In short, it runs like this:
as §3
The molecule `COc1ccc2nc3cc(Cl)ccc3c(NCCCN(CCCNc3c4ccc(Cl)cc4nc4ccc(OC)cc34)C(=O)[C@@H](C)NC(=O)OC(C)(C)C)c2c1` gave a pIC50 of 7.18.

A further assay deals with Plasmodium falciparum. Nature of the assay: Parasite growth inhibition against Plasmodium falciparum K1. The format is functional, organism-based.
Conditions: not given
In short, it runs like this:
as §3
Regarding `COc1ccc2nc3cc(Cl)ccc3c(NCCCN(CCCNc3c4ccc(Cl)cc4nc4ccc(OC)cc34)C(=O)[C@@H](C)NC(=O)OC(C)(C)C)c2c1`, the pIC50 was 7.64.

For the next assay, the system named is Trypanosoma cruzi. Kind of assay: Percentage of activity against Trypanosoma cruzi at 1.56 uM. The assay is classed as functional.
Conditions: not given
In short, it runs like this:
(§4)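 Mouse peritoneal macrophages, 30 000/well, infected after 24 h with about 100 000 T. cruzi trypomastigotes per well plus 2-fold drug dilutions (12.5–1.56 µM). Incubated 4 days at 37 °C, 5% CO2. Methanol-fixed, Giemsa-stained and scored microscopically as % reduction of total parasite load (free trypomastigotes plus intracellular amastigotes) versus untreated controls.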
`COc1ccc2nc3cc(Cl)ccc3c(NCCCN(CCCNc3c4ccc(Cl)cc4nc4ccc(OC)cc34)C(=O)[C@@H](C)NC(=O)OC(C)(C)C)c2c1`: the Parasite load reduction worked out at 60%.

The test system of another assay is Trypanosoma cruzi. Nature of the assay: Percentage of activity against Trypanosoma cruzi at 12.5 uM; Toxic upon mouse primary peritoneal macrophages. The assay is classed as functional, organism-based.
Conditions: not given
In short, it runs like this:
as §4
Turning to `COc1ccc2nc3cc(Cl)ccc3c(NCCCN(CCCNc3c4ccc(Cl)cc4nc4ccc(OC)cc34)C(=O)[C@@H](C)NC(=O)OC(C)(C)C)c2c1`, the Cytotoxicity result is “Toxic”.

In the next assay the test system is Trypanosoma cruzi. Nature of the assay: Percentage of activity against Trypanosoma cruzi at 3.13 uM. The assay is classed as functional.
Conditions: not given
In short, it runs like this: as §4
As to `COc1ccc2nc3cc(Cl)ccc3c(NCCCN(CCCNc3c4ccc(Cl)cc4nc4ccc(OC)cc34)C(=O)[C@@H](C)NC(=O)OC(C)(C)C)c2c1`, the “Reduction of T. cruzi parasite load” value is listed as 95%.

The subject of a further assay is Trypanosoma cruzi. Kind of assay: In Vitro evaluation for the percentage of activity towards Trypanosoma cruzi at 6.25 uM Concentration; Toxic upon mouse primary peritoneal macrophages. The format is functional, organism-based.
Conditions: not given
In short, it runs like this:
as §4
For the molecule `COc1ccc2nc3cc(Cl)ccc3c(NCCCN(CCCNc3c4ccc(Cl)cc4nc4ccc(OC)cc34)C(=O)[C@@H](C)NC(=O)OC(C)(C)C)c2c1`, the Cytotoxicity result is “Toxic”.

The subject of the next assay is Trypanosoma brucei. Kind of assay: Percentage of activity against Trypanosoma brucei at 6.25 uM.
Conditions: not given
The assay is classed as functional. In short, it runs like this:
(§5)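 Bloodstream-form T. brucei in HMI-9 medium, 10 000 parasites/well, exposed to 12.5, 6.25, 3.13 and 1.56 µM drug for 4 days. Read-out is % inhibition of parasite multiplication. Macrophage toxicity judged on mouse primary peritoneal macrophages.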
As for `COc1ccc2nc3cc(Cl)ccc3c(NCCCN(CCCNc3c4ccc(Cl)cc4nc4ccc(OC)cc34)C(=O)[C@@H](C)NC(=O)OC(C)(C)C)c2c1`, the “Inhibition of parasite multiplication” value was 100%.

For another assay, the system named is Trypanosoma brucei. Kind of assay: Percentage of activity against Trypanosoma brucei at 1.56 uM. The format is functional.
Conditions: not given
In short, it runs like this: as §5
Consider `COc1ccc2nc3cc(Cl)ccc3c(NCCCN(CCCNc3c4ccc(Cl)cc4nc4ccc(OC)cc34)C(=O)[C@@H](C)NC(=O)OC(C)(C)C)c2c1`, for which the “Percent inhibition of parasite multiplication” value is on record as 100%.

The subject of another assay is Trypanosoma brucei. Kind of assay: Percentage of activity against Trypanosoma brucei at 3.13 uM. The assay is classed as functional.
Conditions: not given
In short, it runs like this:
as §5
`COc1ccc2nc3cc(Cl)ccc3c(NCCCN(CCCNc3c4ccc(Cl)cc4nc4ccc(OC)cc34)C(=O)[C@@H](C)NC(=O)OC(C)(C)C)c2c1`: the Parasite growth inhibition stood at 100%.

The next assay has as its system Plasmodium falciparum. Kind of assay: Growth inhibition of chloroquine-sensitive Plasmodium falciparum 3D7.
Conditions: not given
Regarding `COc1ccc2nc3cc(Cl)ccc3c(NCCCN(CCCNc3c4ccc(Cl)cc4nc4ccc(OC)cc34)C(=O)[C@@H](C)NC(=O)OC(C)(C)C)c2c1`, the negative-log IC50 (pIC50) is 7.24.
